ChEMBL document CHEMBL4118021, “Studies of TAK1-centered polypharmacology with novel covalent TAK1 inhibitors” (Bioorg Med Chem, 2017)
Active and inactive are the calls of the source. No cut-off for these calls is given here.

Experiments:
[1] = molecular target: Mitogen-activated protein kinase kinase kinase 11 (Homo sapiens) (UniProt Q16584); test: Inhibition of MLK3 in human SKCO1 cells at 1 uM after 4 hrs using biotin labeled DLKSNNILLLQPIESDDMEHK probe by mass-spectrometric analysis relative to control; assay type: cell-based
[2] = molecular target: Vascular endothelial growth factor receptor 2 (Homo sapiens) (UniProt P35968); test: Inhibition of human VEGFR2 (787 to 1253 residues) expressed in mammalian expression system assessed as enzyme activity at 1 uM by KINOMEScan assay relative to control; parameters: scale not given: the % may be the effect or the level left
Vascular endothelial growth factor receptor 2 (Homo sapiens), sequence (P35968 whole entry, the tested form may be a part): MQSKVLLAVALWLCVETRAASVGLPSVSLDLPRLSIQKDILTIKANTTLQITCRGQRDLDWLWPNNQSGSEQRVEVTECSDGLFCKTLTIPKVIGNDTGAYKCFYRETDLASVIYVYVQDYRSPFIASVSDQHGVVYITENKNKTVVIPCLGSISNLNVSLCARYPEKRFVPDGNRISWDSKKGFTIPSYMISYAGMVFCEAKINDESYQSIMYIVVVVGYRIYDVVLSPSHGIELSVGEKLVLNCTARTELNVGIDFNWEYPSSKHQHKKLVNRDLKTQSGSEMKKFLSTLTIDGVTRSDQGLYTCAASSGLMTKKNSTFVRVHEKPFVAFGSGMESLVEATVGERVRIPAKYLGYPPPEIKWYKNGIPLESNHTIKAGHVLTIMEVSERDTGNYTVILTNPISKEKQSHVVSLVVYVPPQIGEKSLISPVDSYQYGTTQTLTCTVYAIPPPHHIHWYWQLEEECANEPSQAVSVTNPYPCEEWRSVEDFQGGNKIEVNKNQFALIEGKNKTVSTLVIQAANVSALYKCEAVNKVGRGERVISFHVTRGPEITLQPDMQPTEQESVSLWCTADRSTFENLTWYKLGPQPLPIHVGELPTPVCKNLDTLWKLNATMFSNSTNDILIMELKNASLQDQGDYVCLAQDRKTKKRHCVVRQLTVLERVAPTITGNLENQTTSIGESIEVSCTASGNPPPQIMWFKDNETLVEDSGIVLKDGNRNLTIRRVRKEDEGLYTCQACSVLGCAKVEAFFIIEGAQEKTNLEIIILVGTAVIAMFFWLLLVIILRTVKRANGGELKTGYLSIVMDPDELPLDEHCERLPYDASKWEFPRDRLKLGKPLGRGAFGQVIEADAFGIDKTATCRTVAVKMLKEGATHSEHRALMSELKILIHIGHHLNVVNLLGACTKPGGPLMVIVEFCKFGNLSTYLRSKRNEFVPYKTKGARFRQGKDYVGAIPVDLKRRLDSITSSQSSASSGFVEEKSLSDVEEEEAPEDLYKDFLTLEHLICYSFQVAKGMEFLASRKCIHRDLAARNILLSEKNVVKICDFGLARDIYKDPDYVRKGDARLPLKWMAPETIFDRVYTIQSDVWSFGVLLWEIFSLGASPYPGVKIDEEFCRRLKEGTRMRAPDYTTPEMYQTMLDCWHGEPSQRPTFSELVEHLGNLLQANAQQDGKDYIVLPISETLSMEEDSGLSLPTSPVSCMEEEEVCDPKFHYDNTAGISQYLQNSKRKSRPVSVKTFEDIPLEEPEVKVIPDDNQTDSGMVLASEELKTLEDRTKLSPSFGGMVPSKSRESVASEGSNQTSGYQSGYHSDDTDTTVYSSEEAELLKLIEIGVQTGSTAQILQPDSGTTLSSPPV
Outline: (§1)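 In vitro ATP-site competition binding assay across a panel of 456 kinases, with compound tested at 1 and 10 μM.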

[3] = molecular target: Cyclin-dependent kinase-like 2 (Homo sapiens) (UniProt Q92772); test: Inhibition of human CDKL2 (1 to 327 residues) expressed in bacterial expression system assessed as enzyme activity at 1 uM by KINOMEScan assay relative to control; parameters: scale not given: the % may be the effect or the level left
Outline: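 In vitro ATP-site competition binding assay (KinomeScan) across a panel of 456 kinases. Compound was tested at 1 and 10 μM. The read-out is the binding inhibition score relative to control.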

[4] = molecular target: Platelet-derived growth factor receptor beta (Homo sapiens) (UniProt P09619); test: Inhibition of human PDGFRB (582 to 1009 residues) expressed in bacterial expression system assessed as enzyme activity at 10 uM by KINOMEScan assay relative to control; parameters: scale not given: the % may be the effect or the level left; outline: as §1
Platelet-derived growth factor receptor beta (Homo sapiens), sequence (P09619 whole entry, the tested form may be a part): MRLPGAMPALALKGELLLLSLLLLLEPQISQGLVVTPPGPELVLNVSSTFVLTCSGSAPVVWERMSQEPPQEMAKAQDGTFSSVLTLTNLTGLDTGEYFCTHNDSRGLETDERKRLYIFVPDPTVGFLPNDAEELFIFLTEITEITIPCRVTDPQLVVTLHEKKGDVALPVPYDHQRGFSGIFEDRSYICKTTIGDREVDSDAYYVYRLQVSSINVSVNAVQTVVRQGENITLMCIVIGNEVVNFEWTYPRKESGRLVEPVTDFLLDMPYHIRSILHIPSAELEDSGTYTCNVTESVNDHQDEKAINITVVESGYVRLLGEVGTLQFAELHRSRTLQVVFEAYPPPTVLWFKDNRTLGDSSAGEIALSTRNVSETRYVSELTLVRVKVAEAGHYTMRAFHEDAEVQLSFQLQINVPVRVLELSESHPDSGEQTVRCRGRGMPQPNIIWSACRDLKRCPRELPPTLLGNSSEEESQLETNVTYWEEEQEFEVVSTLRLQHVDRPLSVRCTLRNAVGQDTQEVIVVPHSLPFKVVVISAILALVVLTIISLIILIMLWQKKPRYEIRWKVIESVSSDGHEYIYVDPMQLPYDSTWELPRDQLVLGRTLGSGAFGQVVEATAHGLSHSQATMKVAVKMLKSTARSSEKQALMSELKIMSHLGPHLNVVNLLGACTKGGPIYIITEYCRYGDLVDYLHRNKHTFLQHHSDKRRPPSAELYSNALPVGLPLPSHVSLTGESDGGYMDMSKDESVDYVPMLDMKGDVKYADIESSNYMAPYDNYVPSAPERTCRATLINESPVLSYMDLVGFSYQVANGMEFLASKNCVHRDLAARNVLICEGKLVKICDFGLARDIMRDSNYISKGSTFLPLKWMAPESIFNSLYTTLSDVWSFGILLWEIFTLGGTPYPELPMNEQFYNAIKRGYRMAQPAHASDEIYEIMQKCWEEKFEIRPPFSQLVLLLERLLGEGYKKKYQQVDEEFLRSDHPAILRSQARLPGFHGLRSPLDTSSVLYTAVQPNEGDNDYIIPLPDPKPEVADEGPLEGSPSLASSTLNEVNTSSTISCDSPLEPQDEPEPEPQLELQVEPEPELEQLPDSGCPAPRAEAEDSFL

[5] = molecular target: Serine/threonine-protein kinase 36 (Homo sapiens) (UniProt Q9NRP7); test: Inhibition of human STK36 (1 to 271 residues) expressed in bacterial expression system assessed as enzyme activity at 10 uM by KINOMEScan assay relative to control; parameters: scale not given: the % may be the effect or the level left; outline: as §1
Serine/threonine-protein kinase 36 (Homo sapiens), sequence (Q9NRP7 whole entry, the tested form may be a part): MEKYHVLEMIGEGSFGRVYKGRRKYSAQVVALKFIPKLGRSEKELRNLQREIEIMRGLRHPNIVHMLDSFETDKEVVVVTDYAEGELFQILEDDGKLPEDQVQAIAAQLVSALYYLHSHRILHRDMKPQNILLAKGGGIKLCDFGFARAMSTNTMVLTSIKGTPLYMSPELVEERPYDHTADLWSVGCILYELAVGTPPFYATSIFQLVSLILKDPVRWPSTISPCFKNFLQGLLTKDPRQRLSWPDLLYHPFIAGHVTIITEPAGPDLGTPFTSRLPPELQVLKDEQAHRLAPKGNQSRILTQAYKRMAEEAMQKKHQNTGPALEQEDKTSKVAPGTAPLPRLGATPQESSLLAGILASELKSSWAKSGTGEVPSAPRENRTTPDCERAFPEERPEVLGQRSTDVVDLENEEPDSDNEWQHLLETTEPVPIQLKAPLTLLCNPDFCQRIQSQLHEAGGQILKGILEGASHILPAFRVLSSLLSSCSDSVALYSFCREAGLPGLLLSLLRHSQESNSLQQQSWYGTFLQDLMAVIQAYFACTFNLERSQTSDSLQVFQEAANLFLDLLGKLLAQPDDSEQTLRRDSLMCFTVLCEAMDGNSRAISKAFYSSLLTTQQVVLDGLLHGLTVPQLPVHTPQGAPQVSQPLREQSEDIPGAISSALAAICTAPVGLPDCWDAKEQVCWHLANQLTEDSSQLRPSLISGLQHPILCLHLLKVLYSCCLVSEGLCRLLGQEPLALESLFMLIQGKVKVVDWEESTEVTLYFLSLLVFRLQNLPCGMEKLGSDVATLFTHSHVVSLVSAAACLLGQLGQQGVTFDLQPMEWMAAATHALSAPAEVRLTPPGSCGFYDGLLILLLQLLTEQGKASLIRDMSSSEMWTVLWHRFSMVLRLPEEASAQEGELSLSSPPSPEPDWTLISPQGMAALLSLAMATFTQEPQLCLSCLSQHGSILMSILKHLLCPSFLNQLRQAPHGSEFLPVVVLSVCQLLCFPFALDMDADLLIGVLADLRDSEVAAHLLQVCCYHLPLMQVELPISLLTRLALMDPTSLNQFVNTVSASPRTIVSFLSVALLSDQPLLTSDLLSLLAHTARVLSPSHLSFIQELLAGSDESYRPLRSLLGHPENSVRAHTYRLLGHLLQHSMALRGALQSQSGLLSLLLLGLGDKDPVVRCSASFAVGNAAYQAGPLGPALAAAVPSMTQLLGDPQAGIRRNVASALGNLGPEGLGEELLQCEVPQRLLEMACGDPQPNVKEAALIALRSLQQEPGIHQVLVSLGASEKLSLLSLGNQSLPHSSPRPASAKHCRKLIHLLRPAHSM

[6] = molecular target: Hepatocyte growth factor receptor (Homo sapiens) (UniProt P08581); test: Inhibition of MET in human SKCO1 cells at 1 uM after 4 hrs using biotin labeled TGAKLPVK probe by mass-spectrometric analysis relative to control; assay type: cell-based
[7] = molecular target: Tyrosine-protein kinase Fer (Homo sapiens) (UniProt P16591); test: Inhibition of FER in human SKCO1 cells at 1 uM after 4 hrs using biotin labeled TSVAVKTCKEDLPQELK probe by mass-spectrometric analysis relative to control; assay type: cell-based
[8] = molecular target: Ras GTPase-activating-like protein IQGAP1 (Homo sapiens) (UniProt P46940); test: Binding affinity to IQGAP1 in human NCI-H23 cells at 1 uM by mass spectrometry based pull down assay; assay type: cell-based
[9] = molecular target: Multifunctional methyltransferase subunit TRM112-like protein (Homo sapiens) (UniProt Q9UI30); test: Binding affinity to TRMT112 in human NCI-H23 cells at 1 uM by mass spectrometry based pull down assay; assay type: cell-based
Multifunctional methyltransferase subunit TRM112-like protein (Homo sapiens), sequence (Q9UI30 whole entry): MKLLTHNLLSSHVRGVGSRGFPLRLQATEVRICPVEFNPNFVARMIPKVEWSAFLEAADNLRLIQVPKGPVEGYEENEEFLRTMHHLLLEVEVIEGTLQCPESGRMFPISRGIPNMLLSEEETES

NCI-H23 [10] = test: Binding affinity to NDUFS7 in human NCI-H23 cells at 1 uM by mass spectrometry based pull down assay; assay type: cell-based
[11] = molecular target: Clustered mitochondria protein homolog (Homo sapiens) (UniProt O75153); test: Binding affinity to CLUH in human NCI-H23 cells at 1 uM by mass spectrometry based pull down assay; assay type: cell-based
[12] = molecular target: Arginine--tRNA ligase, cytoplasmic (Homo sapiens) (UniProt P54136); test: Binding affinity to RARS in human NCI-H23 cells at 1 uM by mass spectrometry based pull down assay; assay type: cell-based
NCI-H23 [13] = test: Binding affinity to PTGES3L-AARSD1 in human NCI-H23 cells at 1 uM by mass spectrometry based pull down assay; assay type: cell-based
[14] = molecular target: Histone H2B type 2-F (Homo sapiens) (UniProt Q5QNW6); test: Binding affinity to HIST2H2BF in human NCI-H23 cells at 1 uM by mass spectrometry based pull down assay; assay type: cell-based
[15] = molecular target: T1, 80S Ribosome (Homo sapiens) (UniProt P08865+P42677+P62753+P15880+P23396+P61247+P62701+P22090+P46782+P62081+P62241+P46781+P46783+P62280+P25398+P62277+P62263+P62841+P62244+P62249+P08708+P62269+P39019+P60866+P63220+P62266+P62847+P62851+P62854+P62979+P62857+P62273+P62861+P39023+P36578+P46777+Q02878+P18124+P62424+P62917+P32969+P27635+P62906+P62913+P30050+P26373+P40429+P50914+P61313+P18621+Q07020+Q02543+P84098+P46778+P35268+P62829+P62750+P83731+P61254+P61353+P46776+P46779+P47914+P62888+P62899+P62910+P49207+P42766+P18077+Q9Y3U8+P83881+P61927+P61513+P63173+P62891+P62945+P05388+P05386); test: Binding affinity to RPL35A in human NCI-H23 cells at 1 uM by mass spectrometry based pull down assay; assay type: cell-based
[16] = molecular target: T1, 80S Ribosome (Homo sapiens); test: Binding affinity to RPS7 in human NCI-H23 cells at 1 uM by mass spectrometry based pull down assay; assay type: cell-based
[17] = molecular target: DNA mismatch repair protein Msh2 (Homo sapiens) (UniProt P43246); test: Binding affinity to MSH2 in human NCI-H23 cells at 1 uM by mass spectrometry based pull down assay; assay type: cell-based
[18] = molecular target: T-complex protein 1 subunit theta (Homo sapiens) (UniProt P50990); test: Binding affinity to CCT8 in human NCI-H23 cells at 1 uM by mass spectrometry based pull down assay; assay type: cell-based
T-complex protein 1 subunit theta (Homo sapiens), sequence (P50990 whole entry, one chain of several): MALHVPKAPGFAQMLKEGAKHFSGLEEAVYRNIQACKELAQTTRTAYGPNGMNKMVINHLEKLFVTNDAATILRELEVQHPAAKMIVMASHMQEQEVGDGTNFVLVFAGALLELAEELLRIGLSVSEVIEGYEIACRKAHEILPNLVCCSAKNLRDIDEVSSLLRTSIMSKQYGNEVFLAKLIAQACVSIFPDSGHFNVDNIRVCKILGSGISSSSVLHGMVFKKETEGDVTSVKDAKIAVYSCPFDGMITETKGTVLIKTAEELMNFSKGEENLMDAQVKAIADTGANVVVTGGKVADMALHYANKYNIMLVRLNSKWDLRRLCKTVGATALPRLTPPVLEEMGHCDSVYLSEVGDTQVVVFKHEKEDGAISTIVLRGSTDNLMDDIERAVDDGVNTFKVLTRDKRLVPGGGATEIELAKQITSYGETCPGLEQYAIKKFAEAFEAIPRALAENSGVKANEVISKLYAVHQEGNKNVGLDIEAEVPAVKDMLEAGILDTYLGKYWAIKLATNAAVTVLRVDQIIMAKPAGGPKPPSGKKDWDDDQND

[19] = molecular target: ATP-dependent 6-phosphofructokinase, liver type (Homo sapiens) (UniProt P17858); test: Binding affinity to PFKL in human NCI-H23 cells at 1 uM by mass spectrometry based pull down assay; assay type: cell-based
[20] = molecular target: Eukaryotic translation initiation factor 6 (Homo sapiens) (UniProt P56537); test: Binding affinity to EIF6 in human NCI-H358 cells at 1 uM by mass spectrometry based pull down assay; assay type: cell-based
[21] = molecular target: T1, 80S Ribosome (Homo sapiens); test: Binding affinity to RPS24 in human NCI-H358 cells at 1 uM by mass spectrometry based pull down assay; assay type: cell-based
[22] = molecular target: Peroxiredoxin-6 (Homo sapiens) (UniProt P30041); test: Binding affinity to PRDX6 in human NCI-H358 cells at 1 uM by mass spectrometry based pull down assay; assay type: cell-based
Peroxiredoxin-6 (Homo sapiens), sequence (P30041 whole entry): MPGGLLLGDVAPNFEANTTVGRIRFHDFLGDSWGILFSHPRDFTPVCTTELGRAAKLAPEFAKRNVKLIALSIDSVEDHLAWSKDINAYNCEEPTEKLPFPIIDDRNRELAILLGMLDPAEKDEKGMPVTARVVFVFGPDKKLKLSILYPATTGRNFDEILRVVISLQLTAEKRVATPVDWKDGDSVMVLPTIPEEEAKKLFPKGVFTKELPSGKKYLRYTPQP

[23] = molecular target: Small ribosomal subunit protein uS7m (Homo sapiens) (UniProt Q9Y2R9); test: Binding affinity to MRPS7 in human NCI-H358 cells at 1 uM by mass spectrometry based pull down assay; assay type: cell-based
[24] = molecular target: Ketosamine-3-kinase (Homo sapiens) (UniProt Q9HA64); test: Binding affinity to FN3KRP in human NCI-H358 cells at 1 uM by mass spectrometry based pull down assay; assay type: cell-based
[25] = molecular target: Protein diaphanous homolog 1 (Homo sapiens) (UniProt O60610); test: Binding affinity to DIAPH1 in human NCI-H358 cells at 1 uM by mass spectrometry based pull down assay; assay type: cell-based
[26] = molecular target: 5'-AMP-activated protein kinase subunit gamma-1 (Homo sapiens) (UniProt P54619); test: Binding affinity to PRKAG1 in human NCI-H358 cells at 1 uM by mass spectrometry based pull down assay; assay type: cell-based
5'-AMP-activated protein kinase subunit gamma-1 (Homo sapiens), sequence (P54619 whole entry): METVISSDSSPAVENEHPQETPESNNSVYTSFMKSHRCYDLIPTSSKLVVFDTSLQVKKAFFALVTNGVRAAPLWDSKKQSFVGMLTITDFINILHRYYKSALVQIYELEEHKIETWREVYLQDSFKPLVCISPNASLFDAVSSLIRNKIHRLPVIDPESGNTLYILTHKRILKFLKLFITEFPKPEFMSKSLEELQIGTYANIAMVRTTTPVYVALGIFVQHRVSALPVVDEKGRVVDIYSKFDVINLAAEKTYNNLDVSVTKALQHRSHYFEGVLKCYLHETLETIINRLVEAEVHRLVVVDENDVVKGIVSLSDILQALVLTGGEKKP

COc1cc(O)c2c(c1)/C=C/C[C@H](O)[C@H](O)C(=O)/C=C\C[C@H](C)OC2=O
inhibition [1]: -1.7%
Activity [2]: 78%
Activity [3]: 76%
Activity [4]: 0.05%
Activity [5]: 0.95%

C=CC(=O)Nc1ccccc1Oc1nc(Nc2cnn(CCOC)c2)ncc1Cl
inhibition [6]: -1.9%

C=CC(=O)Nc1ccccc1Nc1nc(Nc2ccc(N3CCN(C)CC3)cc2)ncc1Cl
inhibition [7]: -0.2%

C=CC(=O)Nc1ccccc1Nc1nc(Nc2ccc(N3CCN(CCOCCOCCOCCNC(=O)CCCC[C@@H]4SC[C@@H]5NC(=O)N[C@@H]54)CC3)cc2)ncc1Cl
Activity [8]: Active
Activity [9]: Active
Activity (NCI-H23 [10]): Active
Activity [11]: Active
Activity [12]: Active
Activity (NCI-H23 [13]): Active
Activity [14]: Active
Activity [15]: Active
Activity [16]: Active
Activity [17]: Active
Activity [18]: Active
Activity [19]: Active
Activity [20]: Active
Activity [21]: Active
Activity [22]: Active
Activity [23]: Active
Activity [24]: Active
Activity [25]: Active
Activity [26]: Active
